≈ marks a conversion by molar mass, not a printed value. Calls of active or inactive are those of the source. No cut-off for these calls is given here.

For series [1], the system named is Staphylococcus aureus. Put plainly: Antibacterial activity against methicillin resistant Staphylococcus aureus after 24 hrs by microbroth dilution method. The series is classed as functional. In a few lines:
(§1)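 Tested by CLSI-standard broth microdilution against a panel of eleven bacterial strains, Gram-positive and Gram-negative, including MRSA.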
A general note: Broth dilution looks for growth in wells or tubes with falling amounts of substance.

Series [2] relates to Staphylococcus aureus. Put plainly: Antibacterial activity against Staphylococcus aureus after 24 hrs by microbroth dilution method. Type of series: functional. The procedure, abridged: as §1
Series [3] relates to Staphylococcus aureus. Description: Antibacterial activity against Staphylococcus aureus ATCC 25923 after 24 hrs by microbroth dilution method. Type of series: functional. The conditions noted are these: ATCC 25923, 24 h. In a few lines:
as §1

In series [4] the test system is Staphylococcus aureus. Put plainly: Antibacterial activity against Staphylococcus aureus ATCC 29213 after 24 hrs by microbroth dilution method. Type of series: functional. To be noted: ATCC 29213, 24 h. The procedure, abridged:
as §1

For series [5], the system named is Enterococcus faecalis. Put plainly: Antibacterial activity against Enterococcus faecalis after 24 hrs by microbroth dilution method. The series is classed as functional. In a few lines:
as §1

The subject of series [6] is Klebsiella pneumoniae. Description: Antibacterial activity against Klebsiella pneumoniae after 24 hrs by microbroth dilution method. The series is classed as functional. The procedure, abridged: as §1
Series [7] relates to Escherichia coli. Put plainly: Antibacterial activity against Escherichia coli after 24 hrs by microbroth dilution method. Type of series: functional. In a few lines: as §1
Series [8] concerns Escherichia coli. Put plainly: Antibacterial activity against Escherichia coli ATCC 25922 after 24 hrs by microbroth dilution method. To be noted: ATCC 25922, 24 h. The series is classed as functional. The procedure, abridged:
as §1

For series [9], the system named is Pseudomonas aeruginosa. Description: Antibacterial activity against Pseudomonas aeruginosa after 24 hrs by microbroth dilution method. Type of series: functional. In a few lines: as §1
Series [10] concerns Pseudomonas aeruginosa. Description: Antibacterial activity against Pseudomonas aeruginosa ATCC 27853 after 24 hrs by microbroth dilution method. The series is classed as functional. The conditions noted are these: ATCC 27853, 24 h. The procedure, abridged:
as §1

Series [11] concerns Acinetobacter baumannii. Description: Antibacterial activity against Acinetobacter baumannii after 24 hrs by microbroth dilution method. Type of series: functional. The procedure, abridged: as §1
For series [12], the system named is Aspergillus fumigatus. Description: Antifungal activity against Aspergillus fumigatus after 24 hrs by microbroth dilution method. The series is classed as functional.
In series [13] the test system is Aspergillus fumigatus. Description: Potency index, ratio of fluconazole MIC to compound MIC for antifungal activity against Aspergillus fumigatus. The series is classed as functional.
Series [14] deals with Candida albicans. Description: Antifungal activity against Candida albicans ATCC 90023 after 24 hrs by microbroth dilution method. The series is classed as functional. The conditions noted are these: ATCC 90023, 24 h.
Series [15] deals with Staphylococcus aureus. Description: Antibacterial activity against methicillin resistant Staphylococcus aureus after 16 serial passages measured after 12 hrs by microbroth dilution method. The series is classed as functional, organism-based. In a few lines:
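MRSA standard strain passaged serially with compound. Each passage starts from the bacteria grown at sub-MIC (0.5 × MIC), and the MIC is redetermined by the broth microdilution method at every passage.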

Series [16] concerns Staphylococcus aureus. Description: Bactericidal activity against methicillin resistant Staphylococcus aureus assessed as reduction in bacterial load at 6 times MIC up to 1 hr by time kill assay. Type of series: functional. The procedure, abridged: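 MRSA grown 6 h at 37 °C and diluted to about 1.8 × 10^5 CFU/mL. Compound added at MIC and 6 × MIC, then incubated at 37 °C. Samples taken at 0, 30, 60, 90, 120, 240, 360 and 420 min, diluted 10-fold serially in 0.9% saline, plated on agar and counted after 24 h at 37 °C.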

Series [17] in a line: Cytotoxicity against mouse L929 cells assessed as cell viability up to 128 ug/ml after 48 hrs by MTT assay relative to control. To be noted: read-out: Activity. The series is classed as cell-based. The procedure, abridged: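 Mouse fibroblast L929 cells grown in DMEM with 10% serum and 1% penicillin/streptomycin at 37 °C, 5% CO2, seeded and cultured 24 h. Compound diluted in medium and tested in triplicate at 0, 4, 8, 16, 32, 64, 128, 256 and 512 μg/mL for 48 h. MTT in PBS added for 3–4 h, formazan dissolved in DMSO, absorbance read at 570 nm (also stated 490 nm).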
A general note: Tetrazolium dyes change colour on reduction, which living cells bring about.

Series [18] relates to Cell membrane. Put plainly: Binding affinity to methicillin resistant Staphylococcus aureus cell membrane assessed as induction of membrane permeabilization at 12 times MIC measured for 10 to 70 mins by propidium iodide dye based fluorescence assay. The procedure, abridged: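 MRSA cultured 12 h at 37 °C, centrifuged, washed and resuspended in 5 mM glucose/5 mM HEPES (1:1). Compound (12 × MIC) added to cuvette with cells and propidium iodide. PI uptake followed as fluorescence increase (ex 535 nm, em 617 nm).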

Series [19] has as its system DNA. Description: Binding affinity to methicillin resistant Staphylococcus aureus DNA assessed as hypochromic effect up to 3.5 x 10^-5mol/L by absorption spectra analysis. Type of series: nucleic-acid assay.
The subject of series [20] is DNA. Put plainly: Binding affinity to methicillin resistant Staphylococcus aureus DNA by absorption spectra analysis. Type of series: nucleic-acid assay.
In series [21] the test system is DNA. Description: Inhibition of neutral red dye binding to methicillin resistant Staphylococcus aureus DNA up to 3.5 x 10^-5mol/L by UV-Visible absorption spectra analysis. Type of series: nucleic-acid assay. The procedure, abridged:
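MRSA genomic DNA with A260/A280 > 1.8 in Tris-HCl buffer pH 7.4, combined with aqueous neutral red dye stock. Competitive displacement followed by UV-vis absorption spectroscopy.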

As for `CCOP(=O)(OCC)C(Nc1ncccn1)c1ccc(Cl)cc1Cl` (stereo not drawn), the MIC turned out to be 8 µg/mL (≈ 20.5 µM) in series [1]; 64 µg/mL (≈ 164 µM) in series [2]; 8 µg/mL (≈ 20.5 µM) in [3]; 64 µg/mL (≈ 164 µM) in series [4]; 32 µg/mL (≈ 82 µM) in series [5]; 64 µg/mL (≈ 164 µM) in [6]. Also, the MIC in series [7] was 256 µg/mL (≈ 656 µM); in [8] it was 16 µg/mL (≈ 41 µM); in series [9], 64 µg/mL (≈ 164 µM); in series [10] it was 8 µg/mL (≈ 20.5 µM); in series [11] it was 64 µg/mL (≈ 164 µM); in series [12] it was over 16 µg/mL. Moreover, in series [14], the MIC stood at 8 µg/mL (≈ 20.5 µM). The Ratio in series [13] is 16.

Consider `CCCCCn1c(CCCC)nc(Cl)c1C(Nc1ncccn1)P(=O)(OCC)OCC` (stereo not drawn), for which the MIC turned out to be 4 µg/mL (≈ 8.48 µM) in series [1]; 64 µg/mL (≈ 136 µM) in series [2]; 32 µg/mL (≈ 67.8 µM) in [3]; 64 µg/mL (≈ 136 µM) in series [4]; 8 µg/mL (≈ 17 µM) in series [5]; 8 µg/mL (≈ 17 µM) in series [6]. Also, the MIC is 128 µg/mL (≈ 271 µM) in series [7]; 16 µg/mL (≈ 33.9 µM) in [8]; 64 µg/mL (≈ 136 µM) in series [9]; 64 µg/mL (≈ 136 µM) in series [10]; 32 µg/mL (≈ 67.8 µM) in [11]; over 16 µg/mL in [12]. Further, the Ratio in [13] is reported as 16. In addition, the result in [15], in [18] and in series [19] was Active. In series [16], the Activity is over 3 deltalog10CFU/ml. Further, in [17], the viability at 48 h is at most 80%. The molecule further showed a K in series [20] of 6.84 ×10³ L/mol. Besides, in series [21], the inhibition entry was “Active”.

For the molecule `CCOP(=O)(OCC)C(Nc1ncccn1)c1ccc(Cl)cc1` (stereo not drawn), the MIC in [1] came out at 64 µg/mL (≈ 180 µM); in [2], 256 µg/mL (≈ 720 µM); in series [3] it was 64 µg/mL (≈ 180 µM); in series [4], 256 µg/mL (≈ 720 µM); in series [5] it was 32 µg/mL (≈ 89.9 µM); in series [6] it was 128 µg/mL (≈ 360 µM). Further, the MIC was 512 µg/mL (≈ 1440 µM) in series [7]; 256 µg/mL (≈ 720 µM) in series [8]; 256 µg/mL (≈ 720 µM) in series [9]; 8 µg/mL (≈ 22.5 µM) in [10]; 128 µg/mL (≈ 360 µM) in [11]; over 16 µg/mL in [12]. Further, inhibition of growth in series [14] (MIC) required 8 µg/mL (≈ 22.5 µM). In addition, in [13], the Ratio was 16.

For orientation: MIC means the lowest concentration that inhibits growth of the organism.

The record behind these values is ChEMBL document CHEMBL4257553, “Novel organophosphorus aminopyrimidines as unique structural DNA-targeting membrane active inhibitors towards drug-resistant methicillin-resistant Staphylococcus aureus” (Medchemcomm, 2018).
